Measured values from ChEMBL document CHEMBL4513216, “Probing the Open Global Health Chemical Diversity Library for Multistage-Active Starting Points for Next-Generation Antimalarials” (ACS Infect Dis, 2020).

Assay: Toxicity liver stage against HepG2, at 10uM
Format: cell-based
Parameters: test concentration 10 uM, cell line HepG2-A16-CD81EGFP
Settings: human, HepG2-A16-CD81EGFP cells; read-out: INHIBITION
Outline: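 Uninfected HepG2-A16-CD81EGFP cells, 3 × 10^3 per well, 1536-well, plated on prespotted compound at 10 μM final, parasite-free screening media added to match infected plates; puromycin 10 μM positive, DMSO 0.5% negative; run in parallel with 48 h PbLuc assay at 37 °C, 5% CO2; viability by CellTiter-Glo luminescence, normalized to controls.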

SMILES | cytotoxicity at 10 µM [%]
CS(=O)(=O)NC[C@H]1Cn2c(-c3ccc(Cl)cc3)cnc2CO1 | -3.58
CC(=O)Nc1ccccc1Sc1nc(Br)nn1C | -1.05
Cc1nc(-c2ccc(S(=O)(=O)N3CCCCC3)cc2)co1 | -2.5
CCOC(=O)[C@H]1[C@@H](O)C(=O)N(C)C12CCN(C(=O)C(CC)CC)CC2 | -4.47
CCN1CC(O)CN(C(=O)c2cccc(C(F)(F)F)c2)CC1=O (stereo not given) | 4.04
COc1cc(OC)cc(-c2noc(C(N)CCSC)n2)c1 (stereo not given) | -3.18
COCCn1cc(CC(=O)Nc2nc[nH]n2)c2ccccc21 | -0.145
CCOc1ccc(C(=O)Nc2c(C)nc3scc(C)n3c2=O)cc1 | -5.58
COC1(CNC(=O)c2ccsc2)CCSC1 (stereo not given) | -3.09
CN(Cc1ccccc1)CC1CC2(CO1)CN(Cc1cnn(C)c1)C2 (stereo not given) | 9.76
N#Cc1cccc(N2CCCC3(CN(C(=O)c4ccc[nH]4)CCO3)C2)c1 (stereo not given) | 13.3
CCC1=N[C@@]2(CC[C@@H]3CN(CC4CC4)C[C@@H]32)C(=O)N1 | 4.86
Cn1cc(C2CC(=O)NC23CCN(C(=O)c2ccc[nH]2)CC3)cn1 (stereo not given) | 8.94
Cc1cc(C(=O)N2CCCC3(CCCN3Cc3cccnc3)C2)[nH]n1 (stereo not given) | 8.07
CN(C)CCOCC1CN(C(=O)c2cscn2)Cc2ccnn2C1 (stereo not given) | 3.65
O=C(NCC1CC1)C1CN(C(=O)c2ccnnc2)CC12CCOCC2 (stereo not given) | 8.21
Cn1cc(NC(=O)Cn2cc(-c3ccccc3)ncc2=O)cn1 | -3.43
O=C(Cc1ccccc1)N1CCC2(CC(=O)N(c3cccc(F)c3)C2)C1 (stereo not given) | -0.557
CC(C)N1CC(C(=O)NCc2ccc(S(=O)(=O)N(C)C)cc2)CC1=O (stereo not given) | 4.44
O=C(Cc1ccc(F)c(F)c1)NC1COc2ccccc2C1=O (stereo not given) | 4.61
COc1ccc(COCC(O)CSc2ccc(NC(C)=O)cc2)cc1 (stereo not given) | 8.22
Cc1cc(C)n(CCCNC(=O)C2CCCO2)n1 (stereo not given) | -11.5

SMILES | cytotoxicity at 10 µM [%]
CN1CCOC(CNCc2nc(-c3ccoc3)no2)C1 (stereo not given) | -5.27
CCOCCN1CCN(CC(=O)NC2(C#N)CCCC2)CC1CC (stereo not given) | 7.73
CC(NC(N)=O)C(=O)NCc1cc(Br)ccc1F (stereo not given) | -3.02
COc1ccccc1NCC(=O)NCc1scnc1C | 5.48
Cc1nc(C)c(C(=O)N2CCc3c(C)cccc32)o1 | -2.28
Cc1noc(C)c1CNC(=O)Nc1ccc(N2CCOC(C)C2)cc1 (stereo not given) | -2.35
CN(C)c1ccc(C(=O)Nc2ccn(CCc3ccncc3)n2)cc1 | -4.59
CN(C(=O)c1ccc(Cl)c(S(C)(=O)=O)c1)c1ccccc1 | -1.47
CCN(CC)C(=O)c1ccc(COc2ccccc2C#N)o1 | 1.96
CCCc1nnc(NC(=O)NC2CCOc3ccccc32)s1 (stereo not given) | 3.72
COc1ccc(NC(=O)N(CCO)Cc2ccsc2)c(OC)c1 | 12.2
COc1ccc(C(C)NC(=O)NCCc2ccc(C)nc2)c(OC)c1 (stereo not given) | -1.74
CC(=O)N1CCC(NC(=O)Cc2csc(C(C)(C)C)n2)CC1 | -8.41
CC(=O)NCCC(=O)NCc1ccc(Br)cc1Cl | 0.871
NC(=O)NC(=O)CCSCc1coc(-c2cccc(Cl)c2)n1 | -1.23
Cc1ccc2c(c1)C(NCc1nccn1Cc1ccccc1)CCCO2 (stereo not given) | 1.26
Cc1nc(CNC(C(=O)N2CCOCC2)C(C)C)oc1C (stereo not given) | -4.34
O=C(Nc1ccc(=O)n(Cc2ccccc2Cl)c1)C1CC1 | -6.57
CCCOc1ccc(Cl)cc1C(=O)N1CCC(n2cncn2)CC1 | 2.93
CC(Cn1cccn1)NC(=O)NCCN1CCCCCC1=O (stereo not given) | 12.3
CCC(C)(NCc1nnc(C(C)(C)C)o1)c1nccs1 (stereo not given) | 19.2
Cc1csc(C(C)(C)NCC(=O)N2CCCC(C(F)(F)F)C2)n1 (stereo not given) | 6.32

SMILES | cytotoxicity at 10 µM [%]
CCO[C@@H]1CC[C@H]2[C@H]1OCCN2C(=O)CC1=CCCCC1 | 2.91
CCN(C(=O)c1nc2c(s1)CCCN2C(C)=O)C(C)C | -0.802
Cn1cnc(-c2nc(C(=O)NC3CC3)c3ccccn23)c1 | -114
Cc1nccc([C@H]2C[C@@H]3CCN(Cc4ccco4)C[C@H]3O2)n1 | -1.03
O=C(c1ccnnc1)N1C[C@H](OCc2ccccn2)[C@H]2COC[C@H]21 | -7.52
O=C(c1ccccn1)N1CCC2(CC1)COC(COc1cccnc1)C2 (stereo not given) | -1.98
Cc1cc(NC(C)c2nnn[nH]2)n2nc(C)c(C)c2n1 (stereo not given) | 9.4
Cn1nccc1NC(=O)c1cccc(CN2C[C@H]3CC[C@@H](C2)N3)c1 | 6.56
O=C(NC1CCCC1)c1cc(Cn2cnc3ccccc32)on1 | 4.51
CN(C)CCN1CC(C(=O)NCc2ccc(C#N)cc2)CC1=O (stereo not given) | -6.02
CC(C)c1nnsc1CNC(=O)C1CCN(C(C)C)CC1 | -8.05
CC(C)C1CN(C(=O)c2csc(CN(C)C)n2)CCC(=O)N1CC1CC1 (stereo not given) | -1.74
COc1nccnc1N1CCN(Cc2cccc(C)c2)C(=O)C1 | -0.408
CCCc1nnc(NC2CCN(CCO)CC2)o1 | 8.35
Cc1ncc(C(=O)N2CCCCC2c2nc3cc(F)ccc3[nH]2)c(O)n1 (stereo not given) | -0.305
Cn1ccnc1C1CCCN(C(=O)c2ccc3nccnc3c2)C1 (stereo not given) | 19.7
O=C(CCCN1CCCCC1)NC(C(=O)O)c1ccc(Cl)cc1 (stereo not given) | -2.33
CC1(c2ccccc2)CCCN(Cc2nnc(-c3cccnc3)o2)C1 (stereo not given) | -6.64
Cc1cc(C2CCC2)nc(N(C)Cc2ncccc2C)n1 | -0.392
Clc1cc(N2CCN(C3CCOCC3)CC2)nc2[nH]ccc12 | -3.96
CCN(Cc1ccccc1)C(=O)CCN1C[C@@H](C(=O)O)[C@H](C2CC2)C1 | 6.94
CN(C)c1nc2c(c(NCc3nnc4n3CCCCC4)n1)CCNC2 | -1.37

SMILES | cytotoxicity at 10 µM [%]
NCCO[C@H]1C[C@@H](O)C12CCN(C(=O)CCOc1ccccc1)CC2 | 3.12
O=C(O)c1cccnc1CN1CCCCC1CCc1cccs1 (stereo not given) | 5.23
Cc1nn(C)c(C)c1C1COCCN1C(=O)CCc1ccccc1 (stereo not given) | -0.284
COCCc1noc(CN2CCCC2c2c(C)nn(C)c2Cl)n1 (stereo not given) | -7.71
COc1ccc(-n2ccc(C(=O)NCCn3ccnc3)n2)cc1 | -7.2
Cc1nccn1-c1cc(CNC(=O)CCS(=O)(=O)C2CCCC2)ccn1 | -1.71
CCc1cnc(CN(C(C)=O)C2CCN(CC3(O)CCCCC3)C2)o1 (stereo not given) | 0.195
COCCN1CCC(CNC(=O)C2(c3ccccc3)CCOCC2)C1 (stereo not given) | -5.87
Cc1cnn(CCC(=O)NC2CCc3nc(C)cn3C2)c1 (stereo not given) | 0.132
CC(C#N)CN(C)Cc1nc2c(cnn2C)c(=O)[nH]1 (stereo not given) | -6.45
Cn1cc(NC(=O)N2CCC2c2ccccc2)ccc1=O (stereo not given) | -9.57
CCc1nc(CNCC2CCCN2c2cccnn2)cs1 (stereo not given) | -7.69
CCc1noc(CN2CCC(C(=O)Nc3cnn(CC)c3)CC2)n1 | 3.43
Cc1cnn(CCC(=O)N2CCN(c3ccc(C#N)cn3)CC2)c1 | -0.417
CCOc1ncccc1NC(=O)NC1CCN(C(C)=O)CC1 | -6.47
Cc1cc(C(=O)N2CCCC(n3cccn3)C2)c(C)n1C1CC1 (stereo not given) | -16.7
CC(C)CCC(=O)NCCc1ccn(-c2ccccc2)n1 | -14.6
Cc1ccccc1CN1CCN(C(C)c2nc(C3CC3)no2)CC1 (stereo not given) | -22.2
CN(Cc1cnn(C)c1)CC1CCCN1c1cccnn1 (stereo not given) | -1.07
Cc1cnn(CC2CCCCN2C(=O)c2ccc3[nH]cnc3c2)c1 (stereo not given) | -9.75
CCc1nnc2n1CCN(CC(=O)Nc1cc(C)on1)C2 | 5.18
Cc1cnc(CN(C)C2CCN(Cc3nc4ccccc4n3C)C2)o1 (stereo not given) | 2.57

SMILES | cytotoxicity at 10 µM [%]
Cc1cc(OCC(=O)N2CCCC(c3noc(C)n3)C2)no1 (stereo not given) | -0.0722
CC(Cn1cccn1)NC(=O)Cc1cccs1 (stereo not given) | 4.93
CCN1CCC(NC(=O)CN2CCCC2Cn2cncn2)CC1 (stereo not given) | 6.54
Cc1nc2c(c(C)c1CC(=O)NCc1cccc(C#N)c1)c(=O)[nH]n2C | -0.722
Cn1cnnc1C1CCCN(C(=O)c2cnc3ccccc3n2)C1 (stereo not given) | 0.577
COCCO[C@H]1CCN(c2ccc(C)nn2)[C@H]1Cc1cccnc1 | 1.53
COCC(=O)N1CCC2(CC1)CNc1ccc(F)cc12 | 12.2
N#Cc1cnc2ccccc2c1N1CCN(CCC(=O)O)CC1 | -1.28
CCS(=O)(=O)N1CCOC2(CCCN(c3ccc(C)nn3)C2)C1 (stereo not given) | 0.253
CN1CCN(CC2CC2)C(=O)C12CCN(C(=O)c1ccnnc1)CC2 | 8.49
Cc1nc(CNCC2Cn3nncc3CO2)cs1 (stereo not given) | -93.2
O=C([C@@H]1CC[C@@H]2[C@@H](CCN2c2ccncn2)O1)N1CCCCO1 | 3.13
COCc1cncc2c1CCN(C(=O)c1ccc(C#N)cc1)C2 | -106
CCOCC1CN(c2ccncn2)Cc2cnn(CC)c21 (stereo not given) | 3.04
CN1CC[C@@H]2OC[C@H](C(=O)N(C)Cc3ccccn3)C[C@@H]2C1 | -98
c1ccc(CO[C@@H]2CC[C@H]3[C@H]2OCCN3Cc2ccsc2)nc1 | -4.69
CC(C)NC(=O)N1CCN(CCn2cccn2)c2ncccc2C1 | -100
Cn1cc(CN2CCn3cnc(COCC4CC4)c3C2)cn1 | 3.71
Cc1ccc(CN2CC[C@H]3OCC[C@@H](C(=O)NCC4CC4)[C@@H]3C2)s1 | -0.53
O=C(c1cc(C2CC2)no1)N1C[C@@H]2CC[C@H]1CN(Cc1ccccn1)C2 | 2.21
CCCn1nccc1NC(=O)CN1CCc2c(nc(C3CC3)n2C)C1 | 3.58
CCc1cnc(N2C[C@@H]3C[C@H](C(=O)NC4CCC4)[C@H](C2)O3)nc1 | 5.74
